Assay results reported in ChEMBL document CHEMBL4196114 (ACS Med Chem Lett, 2018).

Key:
Leishmania infantum [1] = experiment: Antileishmanial activity against Leishmania infantum MHOM/TN/80/IPT1 promastigotes after 72 hrs by MTT assay; format: functional, organism-based; settings: MHOM/TN/80/IPT1, 72 h
Outline: (§1)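 Promastigotes grown in Schneider's medium with 10% FCS at 22 °C. Assay in RPMI with 10% FCS, 20 mM Hepes and 2 mM glutamine, 5×10⁶ parasites/mL, seven serial dilutions from DMSO stocks, 72 h at 22 °C. MTT added for 3 h, pellet lysed in SDS/DMF, A550 read against 650 nm reference. IC50 given as mean of separate duplicate experiments; amphotericin B as reference.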

Leishmania tropica = experiment: Antileishmanial activity against Leishmania tropica MHOM/IT/2012/ISS3130 promastigotes after 72 hrs by MTT assay; format: functional, organism-based; settings: MHOM/IT/2012/ISS3130, 72 h; outline: as §1
THP-1 = experiment: Cytotoxicity against PMA-differentiated human THP1 cells after 72 hrs by MTT assay; format: cell-based; settings: THP-1, 72 h
Outline: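 THP-1 cells at 5×10⁵ cells/mL, differentiated with 0.1 μM PMA for 48 h, then exposed to serial dilutions for 72 h. Viability read by MTT; IC50 for growth inhibition. Duplicate experiments, mean reported.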

[2] = Selectivity index, ratio of IC50 for PMA-differentiated human THP1 cells to IC50 for Leishmania infantum MHOM/TN/80/IPT1 promastigotes; format: toxicity; settings: read-out: Ratio IC50
[3] = Selectivity index, ratio of IC50 for PMA-differentiated human THP1 cells to IC50 for Leishmania tropica MHOM/IT/2012/ISS3130 promastigotes; format: toxicity; settings: read-out: Ratio IC50
Leishmania infantum [4] = experiment: Antileishmanial activity against amastigote stage of Leishmania infantum infected in PMA-differentiated human THP1 cells assessed as inhibition of parasite growth at 0.5 uM after 72 hrs by Giemsa staining based light microscopy relative to control; format: functional; settings: THP-1, 72 h
Outline: (§2)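 THP-1 cells at 5×10⁵ cells/mL differentiated with 0.1 μM PMA for 48 h, then infected with metacyclic L. infantum promastigotes (1:10 macrophage:parasite) for 24 h. Washed monolayers exposed to compound for 72 h, methanol-fixed and Giemsa-stained. Percent infected macrophages versus untreated scored by light microscopy, and IC50 derived. Single-concentration values are means of two or three experiments, IC50 of two.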

Leishmania infantum [5] = experiment: Antileishmanial activity against amastigote stage of Leishmania infantum infected in PMA-differentiated human THP1 cells assessed as inhibition of parasite growth after 72 hrs by Giemsa staining based light microscopy; format: functional, organism-based; settings: THP-1, 72 h; outline: as §2
[6] = Selectivity index, ratio of IC50 for PMA-differentiated human THP1 cells to IC50 for amastigote stage of Leishmania infantum infected in PMA-differentiated human THP1 cells; format: toxicity; settings: read-out: Ratio IC50
Mus musculus = experiment: Toxicity in C57Bl/6 mouse assessed as survival at 300 mg/kg, po administered as single dose measured twice daily up to 30 days; format: organism-based; settings: in vivo, 720 h
Outline: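 Healthy female C57Bl/6 mice, groups of four or five, received one oral dose. Compound was first dissolved in DMSO, then suspended in 0.5% hydroxyethylcellulose-0.1% Tween 80. Behaviour and appearance were checked twice daily for 30 days. A dose counted as tolerated if all mice survived 30 days with normal appearance and behaviour.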

SMILES	IC50 (Leishmania infantum [1])	IC50 (Leishmania tropica)	IC50 (THP-1)	selectivity ratio [2]	selectivity ratio [3]	inhibition at 0.5 µM (Leishmania infantum [4])	IC50 (Leishmania infantum [5])	selectivity ratio [6]	Activity (Mus musculus)
N#Cc1ccc(-c2ccc(-c3ccc(CNCCCCCNc4ccnc5cc(Cl)ccc45)cc3)s2)cc1	5.42 µM	7.11 µM	8.1 µM	1.5	1.1	–	–	–	–
CN(CCCCCCCCNc1ccnc2ccccc12)Cc1ccc(-c2ccc(-c3ccc(C#N)cc3)s2)cc1	0.8 µM	1.06 µM	3.85 µM	4.8	3.6	–	–	–	–
CCN(CC)CCCC(C)Nc1c([N+](=O)[O-])cnc2cc(Cl)ccc12 (stereo not drawn)	6.49 µM	2.96 µM	> 110 µM	> 16.9	> 37	–	–	–	–
CCN(CC)CCCNc1c(N)cnc2cc(Cl)ccc12	16.6 µM	9.35 µM	> 65.2 µM	> 3.9	> 7	–	–	–	–
CN(CCCCCCCCNc1ccnc2c1CCCC2)Cc1ccc(-c2ccc(-c3ccc(C#N)cc3)s2)cc1	0.83 µM	0.8 µM	3.68 µM	4.4	4.6	–	–	–	–
Nc1cnc2cc(Cl)ccc2c1NCCCNCC12CC3CC(CC(C3)C1)C2	1.77 µM	1.3 µM	6.39 µM	3.6	4.9	–	–	–	–
N#Cc1ccc(-c2ccc(-c3ccc(CNCCCCCCCCNc4ccnc5c4CCCC5)cc3)s2)cc1	0.72 µM	0.75 µM	2.31 µM	3.2	3.1	29.6%	> 1 µM	< 2.31	–
Fc1ccc2scc(-c3ccc(CNCCCCNc4ccnc5ccccc45)cc3)c2c1	1.24 µM	1.02 µM	2.35 µM	1.9	2.3	42.7%	0.65 µM	3.61	Toxic
CCN(CC)CCCNc1ccnc2c1CCCC2	> 76.5 µM	> 76.5 µM	> 76.5 µM	> 1	> 1	–	–	–	–
Fc1ccc2scc(-c3ccc(CNCCCNc4ccnc5ccccc45)cc3)c2c1	1.03 µM	0.81 µM	2.31 µM	2.2	2.8	–	–	–	–
O=[N+]([O-])c1cnc2cc(Cl)ccc2c1NCCCNCC12CC3CC(CC(C3)C1)C2	1.91 µM	2.24 µM	12.6 µM	6.6	5.6	–	–	–	–
Fc1ccc2scc(C#CCNCCCCNc3ccnc4ccccc34)c2c1	1.02 µM	1.37 µM	7.11 µM	7	5.2	–	–	–	–
CCN(CC)CCCC(C)Nc1ccnc2c1CCCC2 (stereo not drawn)	> 69.1 µM	> 69.1 µM	> 69.1 µM	> 1	> 1	–	–	–	–
Clc1ccc2c(NCCCCCNCCC34CC5CC(CC(C5)C3)C4)ccnc2c1	0.73 µM	0.66 µM	1.81 µM	2.5	2.7	–	–	–	–
Fc1ccc2scc(-c3ccc(CNCCCCNc4ccnc5cc(Cl)ccc45)cc3)c2c1	1.02 µM	0.85 µM	4.28 µM	4.2	5	–	–	–	–
CC(CCCNCc1ccc(-c2csc3ccc(C#N)cc23)cc1)Nc1ccnc2ccccc12 (stereo not drawn)	1.55 µM	1.22 µM	2.79 µM	1.8	2.3	42.2%	0.79 µM	3.51	–
c1ccc2c(NCCCCNCc3csc4ccccc34)ccnc2c1	0.64 µM	0.68 µM	3.76 µM	5.8	5.5	–	–	–	–
CC(CCCNCc1ccc(-c2csc3ccc(F)cc23)cc1)Nc1ccnc2cc(Cl)ccc12 (stereo not drawn)	0.98 µM	0.91 µM	2.44 µM	2.5	2.7	36.9%	0.73 µM	3.34	–
Clc1ccc2c(NCCCNCc3csc4ccccc34)ccnc2c1	1.14 µM	1.31 µM	2.96 µM	2.6	2.3	26.4%	1.85 µM	1.6	–
Fc1ccc2scc(CNCCCCNc3ccnc4cc(Cl)ccc34)c2c1	0.51 µM	0.5 µM	1.91 µM	3.8	3.8	26.4%	> 1 µM	< 1.91	–
C[C@@H]1[C@H](O)[C@@H](C)/C=C/C=C/C=C/C=C/C=C/C=C/C=C/[C@H](O[C@@H]2O[C@H](C)[C@@H](O)[C@H](N)[C@@H]2O)C[C@@H]2O[C@](O)(C[C@@H](O)C[C@@H](O)[C@H](O)CC[C@@H](O)C[C@@H](O)CC(=O)O[C@H]1C)C[C@H](O)[C@H]2C(=O)O [AMPHOTERICIN B]	0.13 µM	0.14 µM	> 10.8 µM	> 83.1	> 77.1	95.5%	0.21 µM	> 51.4	–
N#Cc1ccc(-c2ccc(-c3ccc(CNCCCCCCCCNc4ccnc5ccccc45)cc3)s2)cc1	0.35 µM	0.3 µM	1.38 µM	4	4.6	–	–	–	–
CC(CCN(C)CCC12CC3CC(CC(C3)C1)C2)Nc1ccnc2cc(Cl)ccc12 (stereo not drawn)	2.46 µM	1.84 µM	3.29 µM	1.3	1.8	29.6%	1.91 µM	1.72	–
CCN(CC)CCCC(C)Nc1c(N)cnc2cc(Cl)ccc12 (stereo not drawn)	16.6 µM	6.63 µM	> 59.7 µM	> 3.6	> 9	–	–	–	–
N#Cc1ccc2c(CNCCCCNc3ccnc4cc(Cl)ccc34)csc2c1	1.23 µM	1.24 µM	4.25 µM	3.4	3.4	38.9%	1.29 µM	3.29	–
N#Cc1ccc(-c2ccc(-c3ccc(CNCCCCNc4ccnc5ccccc45)cc3)s2)cc1	1.22 µM	1.54 µM	2.8 µM	2.3	1.8	–	–	–	–
CCN(CC)CCCNc1c([N+](=O)[O-])cnc2cc(Cl)ccc12	8.67 µM	2.77 µM	23.7 µM	2.7	8.5	–	–	–	–
CC(CCNCCC12CC3CC(CC(C3)C1)C2)Nc1ccnc2ccccc12 (stereo not drawn)	2.4 µM	2.35 µM	4.9 µM	2	2.1	–	–	–	–
N#Cc1ccc(-c2ccc(-c3ccc(CNCCCCNc4ccnc5cc(Cl)ccc45)cc3)s2)cc1	2.3 µM	1.94 µM	5.01 µM	2.2	2.6	–	–	–	–
